Data taken from ChEMBL document CHEMBL4699443, “Position of lipidation influences anticancer activity of Smac analogs” (Bioorg Med Chem Lett, 2019).

Tests used:
HCC1954 = assay: Antiproliferative activity against human HCC1954 cells assessed as growth inhibition after 48 hrs by PrestoBlue dye based fluorescence assay; assay type: functional, cell-based; details: HCC1954, 48 h
VCaP = assay: Antiproliferative activity against human VCap cells assessed as growth inhibition after 48 hrs by PrestoBlue dye based fluorescence assay; assay type: functional, cell-based
[1] = Tmax in C57BL/6 mouse at 10 mg/kg, sc by LC-MS analysis; assay type: ADME, organism-based; details: in vivo
Summary of the method: (§1)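 Mice individually weighed, then given a single SC dose of 10 mg/kg. Blood taken by retro-orbital bleeding at set time points. Plasma levels measured by triple-quadrupole LC/MS; plasma half-life derived from these levels.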

[2] = Cmax in C57BL/6 mouse at 10 mg/kg, sc by LC-MS analysis; assay type: ADME, organism-based; parameters: route subcutaneous, dose 10 mg/kg; details: in vivo; summary of the method: as §1
[3] = Drug level in C57BL/6 mouse plasma at 10 mg/kg, sc after 30 mins by LC-MS analysis; assay type: ADME, organism-based; details: in vivo, 0.5 h; summary of the method: as §1
T47D = assay: Antiproliferative activity against human T47D cells assessed as growth inhibition after 48 hrs by PrestoBlue dye based fluorescence assay; assay type: functional, cell-based
HepG2 = assay: Antiproliferative activity against human HepG2 cells assessed as growth inhibition after 48 hrs by PrestoBlue dye based fluorescence assay; assay type: functional, cell-based; details: HepG2, 48 h

Q: Which EC50 (HCC1954) does the source give for `CCCCCCCCCCCCCCCCS[C@H]1C[C@@H](C(=O)NCC(c2ccccc2)c2ccccc2)N(C(=O)[C@@H](NC(=O)[C@H](C)NC)C(C)(C)C)C1` here?
A: 17.5 µM

Q: What about the EC50 (VCaP) of the same compound?
A: 8.9 µM

Q: With `CCCCCCCCCCCCCCCc1cccc(O[C@H]2C[C@@H](C(=O)NC(c3ccccc3)c3ccccc3)N(C(=O)[C@@H](NC(=O)[C@H](C)NC)C(C)(C)C)C2)c1` as the compound, how does the Tmax [1] read?
A: 15.5 h

Q: And the Cmax [2]?
A: 3.9708 µM

Q: What about the Cp [3] of the same compound?
A: 1985.4 fmol/µL

Q: For `CCCCCCCCCCCCCCCc1cccc(O[C@H]2C[C@@H](C(=O)NCC(c3ccccc3)c3ccccc3)N(C(=O)[C@@H](NC(=O)[C@H](C)NC)C(C)(C)C)C2)c1`, which EC50 (T47D) is on record?
A: 9 µM

Q: And the EC50 (HepG2)?
A: 5.4 µM
